From ChEMBL document CHEMBL4619783, “Identification and Optimization of a Series of 8-Hydroxy Naphthyridines with Potent In Vitro Antileishmanial Activity: Initial SAR and Assessment of In Vivo Activity” (J Med Chem, 2020)
≈ marks a conversion by molar mass, not a printed value.

Assays:
[1] = Toxicity in human THP1 cells assessed as reduction in cell viability; type: cell-based; conditions: THP-1 cells
[2] = Distribution coefficient, logD of the compound at pH 7.4 by chromatography; type: physicochemical; conditions: octanol/water
[3] = Intrinsic clearance in mouse liver microsomes; type: ADME, Microsome
Leishmania donovani [4] = experiment: Antileishmanial activity against Leishmania donovani amastigotes infected in human THP1 cells incubated for 96 hrs; type: functional, organism-based; conditions: THP-1, 96 h
In short: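 THP-1 cells were infected with L. donovani amastigotes and exposed to compound for 96 h rather than the earlier 72 h. Values are from at least three or four independent replicates.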

[5] = Kinetic aqueous solubility of the compound; type: physicochemical; conditions: buffer; for solubility kinetic: read-out: Kinetic_solubility
[6] = Stability in Balb/C mouse assessed as parent compound level at 50 mg/kg, ip BID after 8 hrs by UPLC Q-TOF analysis; type: ADME, organism-based; conditions: in vivo
In short: (§1)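 Balb/C mice received 50 mg/kg ip. Blood/water (1:2) was sampled at set time points, mixed with acetonitrile and centrifuged 5 min at 7000 rpm. Metabolites and parent compound were then analysed. Data are from two runs.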

[7] = Drug metabolism in Balb/C mouse assessed as glucuronide adduct formation at 50 mg/kg, ip BID by UPLC Q-TOF analysis; type: ADME, organism-based; conditions: in vivo; in short: as §1
[8] = Drug metabolism in Balb/C mouse assessed as hydroxylation formation at 50 mg/kg, ip BID by UPLC Q-TOF analysis; type: ADME, organism-based; conditions: in vivo; in short: as §1
[9] = Selectivity index, ratio of EC50 for toxicity in human THP1 cells assessed as reduction in cell viability to EC50 for antileishmanial activity against Leishmania donovani amastigotes infected in human THP1 cells incubated for 96 hrs; type: cell-based; conditions: THP-1 cells, read-out: Ratio EC50
Leishmania donovani [10] = experiment: Antileishmanial activity against Leishmania donovani infected in mouse assessed as reduction in parasite levels at 30 mg/kg, po qd; set-up: scale not given: the % may be the effect or the level left

Structure (SMILES)	EC50 [1]	logD [2]	CLH [3]	EC50 (Leishmania donovani [4])	Kinetic_solubility [5]	chromatographic logD [2]	solubility kinetic [5]	Stability [6]	Drug metabolism [7]	Drug metabolism [8]	selectivity ratio at 96 h [9]	Activity (Leishmania donovani [10])
O=C(NCc1ccc(Cl)cc1)c1ccc2cccnc2c1O	6.31 µM	4.8	19 mL/min/g	15.8 µM	219 µM							
O=C(NCc1ccc(Cl)cc1)c1ncc2cccnc2c1O	> 50.1 µM		10 mL/min/g		> 250 µM							
Cc1n[nH]c(-c2nc(N3CCCCS3(=O)=O)c3cccnc3c2O)n1	> 50.1 µM		0.6 mL/min/g	> 50.1 µM		1.5	250 µM (≈ 90.1 µg/mL)					
COc1ccc(CNC(=O)c2nn(C)c3cccnc3c2=O)cc1	> 50.1 µM	1.9	0.7 mL/min/g	> 50.1 µM	> 250 µM							
Cc1n[nH]c(-c2cc3ncccc3c(-c3ccccc3)n2)n1	> 50.1 µM			> 50.1 µM	> 250 µM							
O=C(NCc1ccc(Cl)cc1)c1ncc2ccccc2c1O	> 50.1 µM	7.6	28 mL/min/g	> 50.1 µM	39 µM							
CNC(=O)c1nc(-c2ccccc2OC)c2cccnc2c1O	39.8 µM	4.2	0.9 mL/min/g	10 µM	219 µM			Stable	Metabolite_Notdetected	Metabolite_Detected		
Cc1n[nH]c(-c2nc(-c3ccccc3C(F)(F)F)c3cccnc3c2O)n1	> 50.1 µM		1.4 mL/min/g	0.1 µM		4.3	> 250 µM					
C[C@@H](NC(=O)c1cn(C)c2cccnc2c1=O)c1ccc(F)cc1	> 50.1 µM		0.7 mL/min/g	> 50.1 µM			> 250 µM					
COc1ccccc1-c1nc(C(=O)NCC2CC2)c(O)c2ncccc12	> 50.1 µM		8 mL/min/g	2 µM			> 250 µM					
COc1ccccc1-c1nc(C(=O)N[C@H](C)c2ccc(F)cc2)c(O)c(=O)n1C	> 50.1 µM	5.5	< 0.5 mL/min/g	> 50.1 µM	173 µM							
O=C1CCCN1Cc1n[nH]c(-c2ncc3cccnc3c2O)n1	> 50.1 µM		< 0.5 mL/min/g	> 50.1 µM	> 250 µM							
O=C(NCc1ccc(Cl)cc1)c1nc(N2CCOCC2)c2cccnc2c1O	> 50.1 µM		24 mL/min/g	> 50.1 µM			219 µM (≈ 87.3 µg/mL)					
O=C(NCC1CC1)c1ncc2cccnc2c1O	> 50.1 µM		13 mL/min/g	1.26 µM		3.3						
COc1ccccc1-c1nc(-c2nnc(C)o2)c(O)c2ncccc12	> 50.1 µM	3.8	< 0.5 mL/min/g	> 50.1 µM	> 250 µM							
Cc1n[nH]c(-c2nc(N(C)C)c3cccnc3c2O)n1	> 50.1 µM		14 mL/min/g	15.8 µM		-0.6	> 250 µM					
COc1ccccc1-c1nc(-c2nc(C)n[nH]2)c(OC)c2ncccc12	> 50.1 µM	5.7	2 mL/min/g	2.51 µM	> 250 µM							
COc1ccc(CNC(=O)c2ncc3cccnc3c2O)cc1	> 50.1 µM	4.2	2.6 mL/min/g	0.501 µM	> 250 µM							
Oc1c(-c2nc(CN3CCOCC3)n[nH]2)ncc2cccnc12	> 50.1 µM	0.5	0.8 mL/min/g		219 µM							
Oc1c(-c2nc(C(O)c3ccccc3)n[nH]2)ncc2cccnc12 (configuration not stated)	> 50.1 µM		1.9 mL/min/g	5.01 µM	> 250 µM							
Cc1n[nH]c(-c2ncc3cccnc3c2O)n1	> 50.1 µM	0.73	3.3 mL/min/g	> 50.1 µM	> 250 µM							
Oc1c(-c2nnc(Cc3ccc(F)cc3)[nH]2)ncc2cccnc12	39.8 µM			2.51 µM								
Oc1c(-c2nnc(Cc3ccc(Cl)cc3)[nH]2)ncc2cccnc12	31.6 µM	4.1	18 mL/min/g		219 µM						100	
C[C@@H]1[C@H](O)[C@@H](C)/C=C/C=C/C=C/C=C/C=C/C=C/C=C/[C@H](O[C@@H]2O[C@H](C)[C@@H](O)[C@H](N)[C@@H]2O)C[C@@H]2O[C@](O)(C[C@@H](O)C[C@@H](O)[C@H](O)CC[C@@H](O)C[C@@H](O)CC(=O)O[C@H]1C)C[C@H](O)[C@H]2C(=O)O [AMPHOTERICIN B]	> 1 µM			0.2 µM								
CCCCCCCCCCCCCCCCOP(=O)([O-])OCC[N+](C)(C)C [MILTEFOSINE]	> 50.1 µM			3.98 µM								>99%
Cc1nnc(C(=O)NC(C)(C)c2nc(C(=O)NCc3ccc(F)cc3)c(O)c(=O)n2C)o1 [RALTEGRAVIR]	> 50.1 µM			> 50.1 µM	> 250 µM							
